From ChEMBL document CHEMBL1909630, “Azaxanthene based selective glucocorticoid receptor modulators: design, synthesis, and pharmacological evaluation of (S)-4-(5-(1-((1,3,4-thiadiazol-2-yl)amino)-2-methyl-1-oxopropan-2-yl)-5H-chromeno[2,3-b]pyridin-2-yl)-2-fluoro-N,N-dimethylbenzamide (BMS-776532) and its methylene homologue …” (J Med Chem, 2011) come the findings set out here.

In experiment [1] the target is T1, Glucocorticoid receptor (Homo sapiens, UniProt P04150).
T1 sequence (P04150 whole entry): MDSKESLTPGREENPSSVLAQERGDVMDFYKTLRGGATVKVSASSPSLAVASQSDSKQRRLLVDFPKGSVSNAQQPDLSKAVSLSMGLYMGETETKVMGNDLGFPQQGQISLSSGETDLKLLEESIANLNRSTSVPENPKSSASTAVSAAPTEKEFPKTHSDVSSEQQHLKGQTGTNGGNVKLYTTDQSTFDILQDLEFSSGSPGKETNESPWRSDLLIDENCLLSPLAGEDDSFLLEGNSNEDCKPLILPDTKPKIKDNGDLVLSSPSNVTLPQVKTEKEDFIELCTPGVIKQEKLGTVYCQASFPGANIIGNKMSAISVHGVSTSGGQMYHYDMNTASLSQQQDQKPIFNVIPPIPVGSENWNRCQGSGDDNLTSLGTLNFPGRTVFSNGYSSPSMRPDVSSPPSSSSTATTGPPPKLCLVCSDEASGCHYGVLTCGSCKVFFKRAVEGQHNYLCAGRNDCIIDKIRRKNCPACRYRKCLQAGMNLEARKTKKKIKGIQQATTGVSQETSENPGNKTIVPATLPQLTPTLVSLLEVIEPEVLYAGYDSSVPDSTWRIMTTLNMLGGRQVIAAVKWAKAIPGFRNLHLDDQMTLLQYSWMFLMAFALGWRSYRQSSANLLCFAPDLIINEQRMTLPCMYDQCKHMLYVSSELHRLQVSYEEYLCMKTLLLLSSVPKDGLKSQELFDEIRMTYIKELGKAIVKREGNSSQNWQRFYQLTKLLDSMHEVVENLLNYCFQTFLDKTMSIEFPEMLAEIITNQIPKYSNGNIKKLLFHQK
Description: Displacement of GS-red from glucocorticoid receptor by fluorescence polarization assay. A general note: Fluorescence polarisation rises when a labelled molecule tumbles more slowly, as on binding a larger partner.

For a further experiment, the target named is T2, Progesterone receptor (Homo sapiens, UniProt P06401).
T2 sequence (P06401 whole entry): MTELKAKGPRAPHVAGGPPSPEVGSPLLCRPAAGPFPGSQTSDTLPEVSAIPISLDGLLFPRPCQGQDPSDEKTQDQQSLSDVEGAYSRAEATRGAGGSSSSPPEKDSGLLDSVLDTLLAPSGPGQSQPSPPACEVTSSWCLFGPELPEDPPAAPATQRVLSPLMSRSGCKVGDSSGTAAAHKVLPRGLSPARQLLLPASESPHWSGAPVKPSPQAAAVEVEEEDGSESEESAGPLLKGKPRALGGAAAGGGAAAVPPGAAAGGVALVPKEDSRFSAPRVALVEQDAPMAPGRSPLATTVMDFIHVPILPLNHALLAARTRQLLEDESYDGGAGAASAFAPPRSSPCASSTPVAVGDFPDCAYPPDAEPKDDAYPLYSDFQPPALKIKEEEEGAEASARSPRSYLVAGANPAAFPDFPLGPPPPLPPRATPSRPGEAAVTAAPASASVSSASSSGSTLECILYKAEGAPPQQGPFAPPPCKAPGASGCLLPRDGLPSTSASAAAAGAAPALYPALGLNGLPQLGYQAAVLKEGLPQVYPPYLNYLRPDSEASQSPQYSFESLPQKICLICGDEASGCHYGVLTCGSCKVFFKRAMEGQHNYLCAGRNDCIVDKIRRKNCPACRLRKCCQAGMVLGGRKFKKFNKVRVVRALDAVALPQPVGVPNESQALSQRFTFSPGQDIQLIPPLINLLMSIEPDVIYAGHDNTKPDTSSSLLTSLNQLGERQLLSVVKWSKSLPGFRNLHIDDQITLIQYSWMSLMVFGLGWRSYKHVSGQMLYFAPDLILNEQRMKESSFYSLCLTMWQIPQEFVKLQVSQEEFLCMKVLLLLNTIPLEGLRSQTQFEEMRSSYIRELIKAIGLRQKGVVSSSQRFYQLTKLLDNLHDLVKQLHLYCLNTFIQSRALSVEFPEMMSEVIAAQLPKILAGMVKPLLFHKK
The experiment in a line: Displacement of fluorescently labeled ligand from progesterone receptor by fluorescence polarization assay.

The target in experiment [2] is T1, Glucocorticoid receptor. Description: Transrepression activity at glucocorticoid receptor alpha in phorbol myristate acetate-stimulated human A549 cells assessed as inhibition of AP1 response element by luciferase reporter gene assay. In kind it is cell-based. For orientation: In a reporter assay the amount or activity of a reporter protein is the signal.
Experiment [3] has as its target T1, Glucocorticoid receptor. The experiment in a line: Transactivation activity at GR-alpha in human NP1 Hela cells assessed as induction of GAL4-DBD after 20 hrs by luciferase reporter gene assay. In kind it is cell-based.
Experiment [4] addresses T1, Glucocorticoid receptor. Description: Transactivation activity at glucocorticoid receptor alpha human 13D3/Huh7 cells assessed as induction of TAT activity after 4 hrs by spectrophotometry. In kind it is cell-based, Huh-7.
Experiment [5] has as its target T1, Glucocorticoid receptor. The experiment in a line: Transactivation activity at GR-alpha in human NP1 Hela cells assessed as inhibition of GAL4-DBD after 20 hrs by luciferase reporter gene assay. In kind it is cell-based.
Experiment [6] concerns the target T1, Glucocorticoid receptor. The experiment in a line: Transrepression activity at glucocorticoid receptor alpha in IL-1beta-stimulated human A549 cells assessed as inhibition of NFkappaB-dependent E-selectin transcription by luciferase reporter gene assay. In kind it is cell-based.
Experiment [7] concerns Blood. Description: Antiinflammatory activity in human whole blood assessed as inhibition of LPS-induced TNFalpha production after overnight incubation by ELISA. In kind it is functional, tissue-based. In outline: (§1)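 Whole blood from two donors per experiment was collected into ACD-A. Compounds were added and the blood was incubated about 20 h at 37 °C under 5% CO2. Blood was then stimulated for 5 h with LPS (final 100 ng/mL, for TNFα) or IL-1β (final 10 ng/mL, for IL-8). Plasma TNFα or IL-8 was measured by ELISA. Efficacy was expressed as % of dexamethasone, and values are means of at least two experiments.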
For orientation: An ELISA detects its analyte on a solid surface through an enzyme-linked reagent.

The test system of experiment [8] is Blood. Description: Antiinflammatory activity in human whole blood assessed as inhibition of LPS-induced TNFalpha production after overnight incubation by ELISA relative to Dexamethasone. In kind it is functional. In outline:
as §1

The test system of experiment [9] is Blood. The experiment in a line: Antiinflammatory activity in human whole blood assessed as inhibition of TNF-alpha-induced IL-8 production after overnight incubation by ELISA. In kind it is functional, tissue-based.
Experiment [10] concerns Blood. The experiment in a line: Antiinflammatory activity in human whole blood assessed as inhibition of TNF-alpha-induced IL-8 production after overnight incubation by ELISA relative to dexamethasone. In kind it is functional.
Experiment [11] concerns Blood. Description: Antiinflammatory activity in human whole blood assessed as inhibition of IL-1beta-induced IL-8 production after overnight incubation by ELISA. In kind it is functional, tissue-based. The method in brief: as §1
Experiment [12] concerns Blood. Description: Antiinflammatory activity in human whole blood assessed as inhibition of IL-1beta-induced IL-8 production after overnight incubation by ELISA relative to Dexamethasone. In kind it is functional. The method in brief:
as §1

Broadly, the Ki is the equilibrium dissociation constant of an inhibitor or competing ligand from its target. Read a high Ki as weaker binding. In general, EC50 refers to the concentration needed to bring the measured effect to its halfway point. `CC(C)Oc1ccc(-c2ccc3c(n2)Oc2ccccc2[C@H]3C(C)(C)C(=O)Nc2nncs2)cc1`: the Ki at Glucocorticoid receptor [1] came to 1.6 nM; on Progesterone receptor, 310 nM. Moreover, the EC50 stood at 18.1 nM at Glucocorticoid receptor [2], 135 nM on Glucocorticoid receptor [3], 107 nM at Glucocorticoid receptor [4] and 77 nM on Glucocorticoid receptor [5].
Turning to `CC(C)(C(=O)Nc1nncs1)[C@H]1c2ccccc2Oc2nc(-c3ccc(C(=O)N4CCOCC4)c(F)c3)ccc21`, the Ki on Glucocorticoid receptor [1] was 2.7 nM. Further, the EC50 at Glucocorticoid receptor [2] came to 11.7 nM; at Glucocorticoid receptor [6], 11.7 nM; on Glucocorticoid receptor [3] it was 78.9 nM; at Glucocorticoid receptor [4] it was 93 nM; on Glucocorticoid receptor [5], 34.4 nM; in the experiment on Blood [7], 469 nM. Besides, the EC50 in the experiment on Blood [9] is 382 nM; in the experiment with Blood [11], 789 nM. The values for the Imax in the experiment with Blood [8], with Blood [10] and in the experiment with Blood [12] were 88%, 84% and 92%, respectively.
`CC(C)Oc1ccc(-c2ccc3c(n2)Oc2ccccc2[C@@H]3C(C)(C)C(=O)Nc2nncs2)cc1F` showed a Ki at Glucocorticoid receptor [1] of 3.9 nM. For the same compound, the EC50 on Glucocorticoid receptor [2] was 47 nM; at Glucocorticoid receptor [6] it was 73 nM; on Glucocorticoid receptor [3], 496 nM; at Glucocorticoid receptor [4], 876 nM; at Glucocorticoid receptor [5] it was 162 nM; with Blood [7] it was above 5000 nM. Also, the EC50 in the experiment with Blood [9] and in the experiment on Blood [11] was above 20000 nM throughout. The results for the Imax in the experiment with Blood [8], with Blood [10] and in the experiment with Blood [12] were 49%, 12% and 7%, respectively.
Regarding `CC(C)(C(=O)Nc1nncs1)[C@H]1c2ccccc2Oc2nc(-c3ccc(C(=O)N4CCC(F)(F)C4)c(Cl)c3)ccc21`, the Ki at Glucocorticoid receptor [1] stood at 3.08 nM. Moreover, the EC50 stood at 50 nM at Glucocorticoid receptor [2]; 33.8 nM on Glucocorticoid receptor [6]; 165 nM at Glucocorticoid receptor [3]; 329 nM at Glucocorticoid receptor [4]; 130 nM at Glucocorticoid receptor [5]; 932 nM in the experiment with Blood [7]. Moreover, the EC50 was 2850 nM with Blood [9] and 5250 nM in the experiment on Blood [11]. Further, the Imax was 85% in the experiment on Blood [8], 59% in the experiment on Blood [10] and 82% with Blood [12].
The compound `CNC(=O)c1ccc(-c2ccc3c(n2)Oc2ccccc2[C@@H]3C(C)(C)C(=O)Nc2nncs2)cc1F` displayed a Ki on Glucocorticoid receptor [1] of 5.48 nM. The EC50 on Glucocorticoid receptor [2] is 34.1 nM; at Glucocorticoid receptor [6], 157 nM; on Glucocorticoid receptor [3] it was above 10000 nM; on Glucocorticoid receptor [4] it was above 5000 nM; on Glucocorticoid receptor [5], 408 nM; in the experiment on Blood [7] it was 819 nM. Further, the EC50 with Blood [9] and in the experiment on Blood [11] was above 20000 nM in each case. The Imax in the experiment on Blood [8] amounted to 58%; with Blood [10] it was 15%; in the experiment on Blood [12] it was 35%.
For the compound `CC(C)(C(=O)Nc1nncs1)[C@H]1c2ccccc2Oc2nc(-c3ccc(C(=O)N4CCCCC4)c(F)c3)ccc21`, the Ki at Glucocorticoid receptor [1] amounted to 1.68 nM. For the same compound, the EC50 is 27.5 nM on Glucocorticoid receptor [2]; 25.6 nM on Glucocorticoid receptor [6]; above 10000 nM on Glucocorticoid receptor [3]; above 5000 nM at Glucocorticoid receptor [4]; 204 nM at Glucocorticoid receptor [5]; 5470 nM with Blood [7]. For the same compound, the EC50 with Blood [9] is above 20000 nM; in the experiment on Blood [11], 3190 nM. For the same compound, the Imax was determined as 73% in the experiment on Blood [8], 45% in the experiment with Blood [10] and 27% with Blood [12].
Turning to `CC(C)(C(=O)Nc1nncs1)[C@H]1c2ccccc2Oc2nc(-c3ccc(C(=O)N4CCCC4)c(F)c3)ccc21`, the Ki on Glucocorticoid receptor [1] worked out at 1.96 nM. The EC50 at Glucocorticoid receptor [2] was found to be 25 nM; at Glucocorticoid receptor [6] it was 29.2 nM; at Glucocorticoid receptor [3], 177 nM; at Glucocorticoid receptor [4] it was 389 nM; on Glucocorticoid receptor [5], 205 nM; in the experiment with Blood [7] it was 886 nM. The EC50 in the experiment with Blood [9] is 1300 nM; with Blood [11], 238 nM. Further, the results for the Imax in the experiment with Blood [8], in the experiment on Blood [10] and in the experiment on Blood [12] were 80%, 61% and 86%, respectively.
Turning to `CC(C)(C(=O)Nc1nncs1)[C@H]1c2ccccc2Oc2nc(-c3ccc(C(=O)N4CCC(F)(F)C4)c(F)c3)ccc21`, the affinity on Glucocorticoid receptor [1] corresponds to a Ki of 2.53 nM. For the same compound, the EC50 on Glucocorticoid receptor [2] was found to be 37.9 nM; on Glucocorticoid receptor [6], 20.6 nM; on Glucocorticoid receptor [3], 192 nM; on Glucocorticoid receptor [4], 1990 nM; at Glucocorticoid receptor [5] it was 99.3 nM; in the experiment with Blood [7] it was 4020 nM. Moreover, the EC50 in the experiment with Blood [9] amounted to 3070 nM; with Blood [11] it was 2490 nM. Further, the Imax in the experiment on Blood [8] worked out at 78%; in the experiment on Blood [10], 67%; in the experiment with Blood [12], 81%.
